Molecular target: Neuraminidase (Influenza A virus) (UniProt B4URF0)
Experiment: Inhibition of oseltamivir-resistant Influenza Virus A/342/0 (H1N1) neuraminidase at 52.5 uM
Method in brief: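 Human oseltamivir-resistant H1N1 NA tested at a single 52.5 μM concentration in the NA-Star chemiluminescent assay. Compound and virus dilution were held 20 min at 37 C, then substrate (1:500) was added for 30 min at room temperature. Value given as percent inhibition relative to six untreated virus controls.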

Sequence of Neuraminidase (Influenza A virus) (B4URF0 as listed by the source): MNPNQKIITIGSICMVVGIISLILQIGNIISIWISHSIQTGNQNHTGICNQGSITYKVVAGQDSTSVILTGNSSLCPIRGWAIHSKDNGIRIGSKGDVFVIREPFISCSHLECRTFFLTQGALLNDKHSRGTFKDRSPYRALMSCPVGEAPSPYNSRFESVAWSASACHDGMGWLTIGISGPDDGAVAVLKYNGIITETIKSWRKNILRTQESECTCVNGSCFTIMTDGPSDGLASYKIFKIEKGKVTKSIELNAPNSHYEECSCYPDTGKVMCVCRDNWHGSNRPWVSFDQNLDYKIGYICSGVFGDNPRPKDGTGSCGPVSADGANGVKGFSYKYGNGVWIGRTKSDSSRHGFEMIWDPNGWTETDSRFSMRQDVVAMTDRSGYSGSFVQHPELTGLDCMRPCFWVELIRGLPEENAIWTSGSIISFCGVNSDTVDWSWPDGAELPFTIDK

Compound O=C(CCc1ccccc1)C[C@@H]1C[C@@H](c2ccccc2)c2c(cc(/C=C/c3ccccc3)oc2=O)O1 [KATSUMADAIN A] has an inhibition of 45.9%.

From ChEMBL document CHEMBL1154750 (J Med Chem, 2010)
